SMILES strings stand for the structures.

Sequence of Transient receptor potential cation channel subfamily V member 1 (Q8NER1 whole entry): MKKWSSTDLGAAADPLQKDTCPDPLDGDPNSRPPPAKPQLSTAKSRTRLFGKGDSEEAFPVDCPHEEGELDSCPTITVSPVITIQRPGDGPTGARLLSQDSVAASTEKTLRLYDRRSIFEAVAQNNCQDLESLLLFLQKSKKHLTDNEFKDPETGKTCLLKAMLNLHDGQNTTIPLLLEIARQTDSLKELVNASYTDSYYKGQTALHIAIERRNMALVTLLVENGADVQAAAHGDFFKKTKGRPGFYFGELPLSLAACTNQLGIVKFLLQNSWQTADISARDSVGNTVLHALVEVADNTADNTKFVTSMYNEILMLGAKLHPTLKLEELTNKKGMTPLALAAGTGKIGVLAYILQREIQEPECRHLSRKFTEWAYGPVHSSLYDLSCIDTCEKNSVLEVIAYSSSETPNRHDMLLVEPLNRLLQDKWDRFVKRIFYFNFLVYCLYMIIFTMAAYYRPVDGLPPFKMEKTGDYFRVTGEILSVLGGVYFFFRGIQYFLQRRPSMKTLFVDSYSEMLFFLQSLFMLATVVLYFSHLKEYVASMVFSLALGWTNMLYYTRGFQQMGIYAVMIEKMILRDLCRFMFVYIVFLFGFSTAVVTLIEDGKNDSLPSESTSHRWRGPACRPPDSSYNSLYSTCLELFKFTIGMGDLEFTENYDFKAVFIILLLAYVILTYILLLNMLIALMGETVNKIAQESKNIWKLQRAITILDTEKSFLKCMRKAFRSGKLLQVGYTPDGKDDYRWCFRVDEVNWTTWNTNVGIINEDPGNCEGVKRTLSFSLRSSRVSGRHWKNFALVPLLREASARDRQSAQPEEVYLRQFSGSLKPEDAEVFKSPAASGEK

The target in the first assay is Transient receptor potential cation channel subfamily V member 1 (Homo sapiens, UniProt Q8NER1). Put plainly: Antagonist activity at human TRPV1 transfected in CHOK1 cells assessed as inhibition of capsaicin-induced intracellular calcium level measured for 120 secs by FLIPR analysis. The format is cell-based, CHO-K1. The procedure, abridged:
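CHO-K1 cells stably expressing hTRPV1, grown to 90% confluency, loaded 90 min at rt with Fluo4-AM (2 μM) in HBSS/20 mM HEPES pH 7.4, then washed three times. Test agent added at various concentrations together with 100 nM capsaicin. Peak fluorescence over 120 s averaged in triplicate. IC50 is the concentration giving 50% inhibition of the capsaicin control response.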
A general note: Calcium flux is commonly read through the fluorescence of an indicator in the cells.
For orientation: IC50 means the concentration that inhibits the measured activity by half. Regarding `CN(CCO)c1ccc(NC(=O)COc2ccc(C(F)(F)F)cc2)cn1`, the IC50 was above 10000 nM. On the same count and under the same terms, the same measure for `O=C(Nc1ccccc1Br)N[C@H]1CCN(c2ccc(C(F)(F)F)cn2)C1`: 120 nM; for `CN(CCO)c1ccc(NC(=O)COc2ccc(C34CC5CC(CC(C5)C3)C4)cc2)cn1`: above 10000 nM; for `CCN(C)c1ccc(NC(=O)COc2ccc(C(C)(C)C)cc2)cn1`: 583 nM. Regarding `CN(CCO)c1ccc(NC(=O)COc2cccc(C(C)(C)C)c2)cn1`, the IC50 stood at 2620 nM.

On to `CN(C)c1ccc(NC(=O)COc2ccc(C(C)(C)C)cc2)cn1`, for which the half-maximal inhibitory concentration (IC50) stood at 59 nM. Consider `CN(CCO)c1ccc(NC(=O)COc2ccc(C(C)(C)C)cc2C(C)(C)C)cn1`, for which the IC50 came to 107 nM.

Consider `CN(CCO)c1ccc(NC(=O)COc2ccc(C(C)(C)C)cc2Br)cn1`, for which the IC50 is 86 nM.

Regarding `CN(CCO)c1ccc(NC(=O)COc2ccccc2C(C)(C)C)cn1`, the IC50 was 796 nM.

Turning to `CN(CCO)c1ccc(NC(=O)COc2ccc(C(C)(C)C)cc2N2CCCCC2)cn1`, the IC50 came out at 941 nM. For `CN(CCO)c1ccc(NC(=O)COc2ccc(C(C)(C)C)cc2)cn1`, the IC50 was 33 nM. The same measure, in the same setting: the same measure for `CN(CCO)c1ccc(NC(=O)COc2ccccc2)cn1`: above 10000 nM; for `CN(CCO)c1ncc(NC(=O)COc2ccc(C(C)(C)C)cc2)cc1Cl`: 44 nM; for `Cc1cc(NC(=O)COc2ccc(C(C)(C)C)cc2)cnc1N(C)CCO`: 130 nM.

On to `CC(C)c1ccc(OCC(=O)Nc2ccc(N(C)CCO)nc2)cc1`, for which the IC50 was 110 nM. The same measure, in the same setting: with `CC(C)(C)c1ccc(OCC(=O)Nc2ccc(N3CCC(O)C3)nc2)cc1` (centres undefined) the figure was 516 nM. The same measure, in the same setting: with `CC(C)(C)c1ccc(OCC(=O)Nc2ccc(N3CCCC3)nc2)cc1` the figure was 411 nM.

For another assay, the system named is Rattus norvegicus. The assay can be described thus: Suppression of capsaicin-induced bladder contraction in iv dosed Sprague-Dawley rat overactive bladder model. The class given is functional, organism-based. The procedure, abridged: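 Female Sprague–Dawley rats anesthetized with urethane (1.0 g/kg ip) and bladder catheterized via the urethra, with saline infused at 3.0 mL/h for 5 min for basal pressure. Capsaicin 30 μg/kg iv given every 10 min. After stable contractions, test agent or vehicle (20% cremophor EL) given iv, followed by capsaicin again. Reported as % change in contraction. n=4, mean ± SEM; Bartlett's then Williams' test versus vehicle.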
With `CN(CCO)c1ccc(NC(=O)COc2ccc(C(C)(C)C)cc2)cn1`, the Activity result was “Dose-dependent effect”.

A further assay has as its system Rattus norvegicus. Put plainly: Reduction of cyclophosphamide-induced voiding frequency in iv dosed Sprague-Dawley rat cystitis and pollakiuria model measured for 20 mins. The format is functional, organism-based. The essentials:
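Female Sprague–Dawley rats given cyclophosphamide 150 mg/kg ip. Bladder catheter implanted 4 h later, with saline infused at 3.6 mL/h for continuous cystometry. Once voiding frequency was stable, dosed iv with test agent or vehicle (20% cremophor EL). Voids counted for 20 min before and after dosing and expressed as % change. n=4, mean ± SEM; Bartlett's then Williams' test versus vehicle.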
As to `CN(CCO)c1ccc(NC(=O)COc2ccc(C(C)(C)C)cc2)cn1`, the Activity entry is “Dose-dependent effect”.
